Some results are limits rather than exact numbers.

This assay deals with T1, Dihydrofolate reductase (Rattus norvegicus, UniProt Q920D2).
T1 sequence (Q920D2 whole entry): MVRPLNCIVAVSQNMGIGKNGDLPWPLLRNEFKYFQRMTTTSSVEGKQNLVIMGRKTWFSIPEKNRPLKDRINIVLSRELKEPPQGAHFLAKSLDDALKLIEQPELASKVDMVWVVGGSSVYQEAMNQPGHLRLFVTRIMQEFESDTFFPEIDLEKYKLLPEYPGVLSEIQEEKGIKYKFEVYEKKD
Kind of assay: In vitro inhibitory concentration against rat liver dihydrofolate reductase(DHFR). As to conditions: read-out: I50. A digest of the protocol:
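Partially purified rat liver DHFR, prepared by the Bertino and Fischer method, assayed spectrophotometrically at 340 nm. I50 is the final inhibitor concentration that cuts the reaction rate to 50% of the uninhibited rate. […] Inhibitors were dissolved in 0.1 M HCl or 95% ethanol.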
On to `CCc1nc(N)nc(N)c1-c1ccc(N2CCN(C)CC2)c(N)c1`, for which the IC50 is more than 25 µM.

`CCc1nc(N)nc(N)c1-c1ccc([N+](=O)[O-])c(NCc2ccccc2)c1`: the IC50 was 9.2 µM.

With `CCc1nc(N)nc(N)c1-c1ccc(N(C)Cc2ccccc2)c(N)c1`, the IC50 came out at 0.1 µM.

Turning to `CCc1nc(N)nc(N)c1-c1ccc(N(C)C)cc1`, the IC50 worked out at 6.2 µM.

As for `CCc1nc(N)nc(N)c1-c1ccc(N(C)C)c(N)c1`, the IC50 is 67 µM.

Consider `CCc1nc(N)nc(N)c1-c1ccc(N2CCCC2)c(N)c1`, for which the IC50 was more than 25 µM.

With `CCc1nc(N)nc(N)c1-c1ccc(N2CCNCC2)c(N)c1`, the IC50 is more than 25 µM.

For `CCc1nc(N)nc(N)c1-c1ccc(N2CCCC2)c([N+](=O)[O-])c1`, the IC50 stood at 1.7 µM.

As for `CCc1nc(N)nc(N)c1-c1ccc(N2CCOCC2)c(N)c1`, the IC50 was more than 25 µM.

As to `CCc1nc(N)nc(N)c1-c1ccc(N2CCNCC2)c([N+](=O)[O-])c1`, the IC50 amounted to 3.1 µM.

Consider `CCc1nc(N)nc(N)c1-c1ccc(N2CCN(C)CC2)c([N+](=O)[O-])c1`, for which the IC50 was found to be 3.9 µM.

For `CCc1nc(N)nc(N)c1-c1ccc([N+](=O)[O-])c(N(C)Cc2ccccc2)c1`, the IC50 is 0.44 µM.

On to `CCc1nc(N)nc(N)c1-c1ccc(N2CCOCC2)c([N+](=O)[O-])c1`, for which the IC50 stood at 8 µM.
